Experimental data published in ChEMBL document CHEMBL1143610, “Applying linear interaction energy method for rational design of noncompetitive allosteric inhibitors of the sarco- and endoplasmic reticulum calcium-ATPase” (J Med Chem, 2005).

target: T1, Sarcoplasmic/endoplasmic reticulum calcium ATPase 1 (Homo sapiens, UniProt O14983); assay: Inhibitory potency against sarco- endoplasmic reticulum calcium-ATPase in relative to thapsigargin
Target sequence in this assay (O14983 whole entry, looked up): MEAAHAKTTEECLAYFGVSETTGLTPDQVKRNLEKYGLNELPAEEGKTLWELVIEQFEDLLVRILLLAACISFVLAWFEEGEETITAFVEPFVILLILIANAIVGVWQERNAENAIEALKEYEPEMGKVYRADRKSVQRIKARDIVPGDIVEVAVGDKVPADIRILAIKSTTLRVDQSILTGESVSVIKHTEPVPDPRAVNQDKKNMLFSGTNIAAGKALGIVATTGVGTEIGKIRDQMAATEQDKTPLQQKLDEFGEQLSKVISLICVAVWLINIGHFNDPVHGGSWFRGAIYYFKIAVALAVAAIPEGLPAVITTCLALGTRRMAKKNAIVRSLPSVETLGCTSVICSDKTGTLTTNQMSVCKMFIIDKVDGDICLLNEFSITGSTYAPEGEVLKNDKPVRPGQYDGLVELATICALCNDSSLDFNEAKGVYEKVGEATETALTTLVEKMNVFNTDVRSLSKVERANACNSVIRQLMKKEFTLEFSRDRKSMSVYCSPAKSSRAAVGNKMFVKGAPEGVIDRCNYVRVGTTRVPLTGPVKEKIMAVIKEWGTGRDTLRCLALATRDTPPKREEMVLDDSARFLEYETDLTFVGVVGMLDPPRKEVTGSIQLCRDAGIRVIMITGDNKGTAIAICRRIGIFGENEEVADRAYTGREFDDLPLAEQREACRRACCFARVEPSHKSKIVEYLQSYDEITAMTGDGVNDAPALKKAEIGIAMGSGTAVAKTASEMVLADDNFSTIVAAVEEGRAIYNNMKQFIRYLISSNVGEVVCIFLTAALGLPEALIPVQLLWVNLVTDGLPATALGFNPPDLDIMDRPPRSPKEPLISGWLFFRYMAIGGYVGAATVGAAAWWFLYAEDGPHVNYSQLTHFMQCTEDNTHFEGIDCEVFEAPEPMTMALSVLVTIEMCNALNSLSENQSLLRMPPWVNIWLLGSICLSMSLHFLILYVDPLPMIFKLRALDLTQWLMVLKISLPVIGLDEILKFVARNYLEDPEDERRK

SMILES	RIC50
CCCCCCCC(=O)O[C@H]1[C@H]2C(=C(C)[C@@H]1OC(=O)CCCCCCC)[C@@H]1OC(=O)[C@@](C)(O)[C@@]1(O)[C@@H](OC(=O)CCC)C[C@]2(C)OC(C)=O	0.09
C/C=C(/C)C(=O)O[C@H]1C(C)=C2[C@H]([C@@H]1OC(=O)CCCCCCC)[C@@](C)(OC(C)=O)C[C@H](OC(=O)CCCCCCCCCCCNC(=O)[C@@H](N)CC(C)C)[C@@]1(O)[C@H]2O[C@H](O)[C@@]1(C)O	0.294
C/C=C(/C)C(=O)O[C@H]1C(C)=C2[C@H]([C@@H]1OC(=O)CCCCCCC)[C@@](C)(OC(C)=O)C[C@@H](OC(=O)CCC)[C@@]1(O)[C@H]2OC(=O)[C@@]1(C)O	0.0003
C/C=C(/C)C(=O)O[C@H]1C(C)=C2[C@H]([C@@H]1OC(=O)CCCCCCC)[C@@](C)(OC(C)=O)C[C@H](OC(=O)CCC)[C@@]1(O)[C@H]2O[C@H]2O[C@]21C	0.186
C/C=C(/C)C(=O)O[C@H]1C(C)=C2[C@H]([C@@H]1OC(=O)CCCCC)[C@@](C)(O)C[C@H](OC(=O)CCC)[C@@]1(O)[C@H]2O[C@H]2OC(C)(C)O[C@]21C	0.002
C/C=C(\C)C(=O)O[C@H]1C(C)=C2[C@H]([C@@H]1OC(=O)CCCCCCC)[C@@](C)(OC(C)=O)C[C@H](OC(=O)CCC)[C@@]1(OC(C)=O)[C@H]2OC(=O)[C@@]1(C)OC(C)=O	0.07
C/C=C(/C)C(=O)O[C@H]1C(C)=C2[C@H]([C@@H]1OC(=O)CCCCCCC)[C@@](C)(OC(C)=O)C[C@H](OC(=O)CCCCCCCN)[C@@]1(O)[C@H]2O[C@H](O)[C@@]1(C)O	0.059
C/C=C(\C)C(=O)O[C@H]1C(C)=C2[C@H]([C@@H]1OC(=O)CCCCCCC)[C@@](C)(O)C[C@H](OC(=O)CCC)[C@@]1(O)[C@H]2OC(=O)[C@@]1(C)O	0.02
C/C=C(/C)C(=O)O[C@H]1C(C)=C2[C@H]([C@@H]1OC(=O)CCCCCCC)[C@@](C)(OC(C)=O)C[C@H](OC(=O)CCCCCCCCCCCNC(=O)[C@@H](N)CO)[C@@]1(O)[C@H]2O[C@H](O)[C@@]1(C)O	1.25
C/C=C(/C)C(=O)O[C@H]1C(C)=C2[C@H]([C@@H]1OC(=O)CCCCCCC)[C@@](C)(OC(C)=O)C[C@H](OC(=O)CCCCCCCCCCCNC(=O)[C@H](C)N)[C@@]1(O)[C@H]2O[C@H](O)[C@@]1(C)O	0.833
C/C=C(/C)C(=O)O[C@H]1C(C)=C2[C@H]([C@@H]1OC(=O)CCCCCCC)[C@@](C)(OC(C)=O)C[C@H](OC(=O)CCCCCCCCCCN)[C@@]1(O)[C@H]2O[C@H](O)[C@@]1(C)O	0.333
C/C=C(/C)C(=O)O[C@H]1C(C)=C2[C@H]([C@@H]1OC(=O)CCCCCCC)[C@@](C)(OC(C)=O)C[C@H](OC(=O)CCCCCCN)[C@@]1(O)[C@H]2O[C@H](O)[C@@]1(C)O	0.011
C/C=C(/C)C(=O)O[C@H]1C(C)=C2[C@H]([C@@H]1OC(=O)CCCCC)[C@@](C)(OC(C)=O)C[C@H](OC(=O)CCC)[C@@]1(O)[C@H]2O[C@H]2O[C@@H](OCC)O[C@]21C	0.02
CCCCCCCC(=O)O[C@@H]1C(=O)C(C)=C2[C@H]1[C@@](C)(OC(C)=O)C[C@H](OC(=O)CCC)[C@@]1(O)[C@H]2OC(=O)[C@@]1(C)O	0.015
C/C=C(/C)C(=O)O[C@H]1C(C)=C2[C@H]([C@@H]1OC(=O)CCCCCCC)[C@@](C)(OC(C)=O)C[C@H](OC(=O)CCCCCN)[C@@]1(O)[C@H]2O[C@H](O)[C@@]1(C)O	0.01
C/C=C(/C)C(=O)O[C@H]1C(C)=C2[C@H]([C@@H]1OC(=O)CCCCC)[C@@](C)(OC(C)=O)C[C@H](OC(=O)CCC)[C@@]1(O)[C@H]2O[C@@H](OCC)[C@@]1(C)O	0.52
C/C=C(/C)C(=O)O[C@H]1C(C)=C2[C@H]([C@@H]1OC(=O)CCCCCCC)[C@@](C)(OC(C)=O)C[C@H](OC(=O)CCCCCNC(=O)[C@@H](N)CC(C)C)[C@@]1(O)[C@H]2O[C@H](O)[C@@]1(C)O	0.004
CCCCCCCCO[C@@H]1C(C)=C2[C@H]([C@@H]1OC(=O)CCCCCCC)[C@@](C)(OC(C)=O)C[C@H](OC(=O)CCC)[C@@]1(O)[C@H]2OC(=O)[C@@]1(C)O	0.002
C/C=C(\C)C(=O)O[C@H]1C(C)=C2[C@H]([C@@H]1OC(=O)CCCCCCC)[C@@](C)(OC(C)=O)C[C@H](OC(=O)CCC)[C@@]1(OC(C)=O)[C@H]2OC(=O)[C@@]1(C)O	0.36

SMILES	RIC50
C/C=C(/C)C(=O)O[C@H]1C(C)=C2[C@H]([C@@H]1OC(=O)CCCCCCC)[C@@](C)(OC(C)=O)C[C@H](OC(=O)CCC)[C@@]1(O)[C@H]2OC(=O)[C@@]1(C)O (stereo in doubt; form 1)	1
C/C=C(/C)C(=O)O[C@H]1C(C)=C2[C@H]([C@@H]1OC(=O)CCCCCCC)[C@@](C)(OC(C)=O)C[C@H](OC(=O)c1ccc(N)cc1)[C@@]1(O)[C@H]2O[C@H](O)[C@@]1(C)O	0.59
C/C=C(/C)C(=O)O[C@H]1C(C)=C2[C@H]([C@@H]1OC(=O)CCCCCCC)[C@@](C)(OC(C)=O)C[C@H](OC(=O)CCC(=O)Nc1ccc(C)c(N)c1)[C@@]1(O)[C@H]2O[C@H](O)[C@@]1(C)O	0.003
C/C=C(/C)C(=O)O[C@H]1C(C)=C2[C@H]([C@@H]1OC(=O)CCCCC)[C@@](C)(OC(C)=O)C[C@H](OC(=O)CCC)[C@@]1(O)[C@H]2O[C@H](OCC)[C@@]1(C)O	0.85
C/C=C(/C)C(=O)O[C@H]1C(C)=C2[C@H]([C@@H]1OC(=O)CCCCCCC)[C@@](C)(OC(C)=O)C[C@H](O)[C@@]1(O)[C@H]2O[C@H](O)[C@@]1(C)O	0.19
C/C=C(/C)C(=O)O[C@H]1C(C)=C2[C@H]([C@@H]1O)[C@@](C)(O)C[C@H](OC(=O)CCC)[C@@]1(O)[C@H]2O[C@H]2OC(C)(C)O[C@]21C	0.0002
C/C=C(/C)C(=O)O[C@H]1C(C)=C2[C@H]([C@@H]1OC(=O)CCCCC)[C@@](C)(OC(C)=O)C[C@H](OC(=O)CCC)[C@@]1(O)[C@H]2O[C@H]2OCO[C@]21C	0.06
C/C=C(/C)C(=O)O[C@H]1C(C)=C2[C@H]([C@@H]1OC(=O)CCCCCCC)[C@@](C)(OC(C)=O)C[C@H](OC(=O)CCCCCC(=O)Nc1ccc(C)c(N)c1)[C@@]1(O)[C@H]2O[C@H](O)[C@@]1(C)O	0.22
C/C=C(/C)C(=O)O[C@H]1C(C)=C2[C@H]([C@@H]1OC(=O)CCCCCCC)[C@@](C)(O)C[C@H](OC(=O)CCCCCCC)[C@@]1(O)[C@H]2OC(O)[C@@]1(C)O (stereo not given in full)	0.08
C/C=C(/C)C(=O)O[C@H]1C(C)=C2[C@H]([C@@H]1OC(=O)CCCCCCC)[C@@](C)(OC(C)=O)C[C@H](OC(=O)CCC)[C@@]1(O)[C@H]2OC(=O)[C@@]1(C)O (stereo in doubt; form 2)	0.67
C/C=C(/C)C(=O)O[C@H]1C(C)=C2[C@H]([C@@H]1OC(=O)CCCCCCC)[C@@](C)(OC(C)=O)C[C@H](OC(=O)CCCCCCCCCCCN)[C@@]1(O)[C@H]2O[C@H](O)[C@@]1(C)O	0.384
C/C=C(/C)C(=O)O[C@H]1C(C)=C2[C@H]([C@@H]1OC(=O)CCCCCCC)[C@@](C)(OC(C)=O)C[C@H](OC(=O)CCc1ccc(NC(=O)OC(C)(C)C)cc1)[C@@]1(O)[C@H]2O[C@H](O)[C@@]1(C)O	0.52
C/C=C(/C)C(=O)O[C@H]1C(C)=C2[C@H]([C@@H]1OC(=O)CCCCC)[C@@](C)(OC(C)=O)C[C@H](OC(=O)CCC)[C@@]1(O)[C@H]2O[C@H]2O[C@H](OCC)O[C@]21C	0.4
C/C=C(/C)C(=O)O[C@H]1C(C)=C2[C@H]([C@@H]1OC(=O)CCCCCCC)[C@@](C)(OC(C)=O)C[C@H](OC(=O)CCCc1ccc(N)cc1)[C@@]1(O)[C@H]2O[C@H](O)[C@@]1(C)O	0.6
C/C=C(/C)C(=O)O[C@H]1C(C)=C2[C@H]([C@@H]1OC(=O)CCCCC)[C@@](C)(OC(C)=O)C[C@H](OC(=O)CCC)[C@@]1(O)[C@H]2OC(=O)[C@@]1(C)O	0.98
C/C=C(/C)C(=O)O[C@H]1C(C)=C2[C@H]([C@@H]1OC(=O)CCCCCCC)[C@@](C)(OC(C)=O)C[C@H](OC(=O)/C=C/c1ccc(N)cc1)[C@@]1(O)[C@H]2O[C@H](O)[C@@]1(C)O	0.59
C/C=C(/C)C(=O)O[C@H]1C(C)=C2[C@H]([C@@H]1OC(=O)CCCCCCC)[C@@](C)(OC(C)=O)C[C@H](OC(=O)/C=C/c1ccc(NC(=O)OC(C)(C)C)cc1)[C@@]1(O)[C@H]2O[C@H](O)[C@@]1(C)O	0.54
C/C=C(/C)C(=O)O[C@H]1C(C)=C2[C@H]([C@@H]1OC(=O)CCCCCCC)[C@@](C)(OC(C)=O)C[C@H](OC(=O)CCc1ccc(N)cc1)[C@@]1(O)[C@H]2O[C@H](O)[C@@]1(C)O	0.68
C/C=C(\C)C(=O)O[C@H]1C(C)=C2[C@H]([C@@H]1OC(=O)CCCCCCC)[C@@](C)(OC(C)=O)C[C@H](OC(=O)CCC)[C@@]1(O)[C@H]2OC(=O)[C@@]1(C)OC(C)=O	0.4

target: T1, Sarcoplasmic/endoplasmic reticulum calcium ATPase 1; assay: Inhibitory potency against sarco- endoplasmic reticulum calcium-ATPase in relative to thapsigargin (Experimental)
Target sequence in this assay (O14983 whole entry, looked up): as above

SMILES	RIC50
CCCCCCCC(=O)O[C@@H]1C(=O)C(C)=C2[C@H]1[C@@](C)(OC(C)=O)C[C@H](OC(=O)CCCCCCCCCCCNC(=O)CCC(N)C(=O)O)[C@@]1(O)[C@H]2OC(=O)[C@@]1(C)O (stereo not given in full)	0.83
CCCCCCCC(=O)O[C@@H]1C(=O)C(C)=C2[C@H]1[C@@](C)(OC(C)=O)C[C@H](OC(=O)CCCC(=O)O)[C@@]1(O)[C@H]2OC(=O)[C@@]1(C)O	0.02
CCCCCCCC(=O)O[C@@H]1C(=O)C(C)=C2[C@H]1[C@@](C)(OC(C)=O)C[C@H](OC(=O)CCCCCCCCCCC(=O)O)[C@@]1(O)[C@H]2OC(=O)[C@@]1(C)O	0.25
CCCCCCCC(=O)O[C@@H]1C(=O)C(C)=C2[C@H]1[C@@](C)(OC(C)=O)C[C@H](OC(=O)CCC(=O)Nc1ccc(C)c(N)c1)[C@@]1(O)[C@H]2OC(=O)[C@@]1(C)O	0.004

target: T1, Sarcoplasmic/endoplasmic reticulum calcium ATPase 1; assay: Inhibitory potency against sarco- endoplasmic reticulum calcium-ATPase in relative to thapsigargin by using SGB-LIE method
Summary of the method: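 SGB-LIE computation with a surface generalized Born continuum solvent. SERCA coordinates came from one TG-bound monomer of PDB 1IWO, truncated to the transmembrane domain, lumen and the near-membrane cytoplasmic part. Histidine protonation was set to favour H-bonds. Ligands were superimposed on bound TG, with O-8 side chains in the hydrophobic channel. Vacuum minimisation held protein atoms fixed except nonpolar H. LIE parameters were fitted to experimental data for 20 training analogues.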
Target sequence in this assay (O14983 whole entry, looked up): as above

SMILES	RIC50
CCCCCCCC(=O)O[C@@H]1C(=O)C(C)=C2[C@H]1[C@@](C)(OC(C)=O)C[C@H](OC(=O)CCCCCCCCCCCNC(=O)CCC(N)C(=O)O)[C@@]1(O)[C@H]2OC(=O)[C@@]1(C)O (stereo not given in full)	5
CCCCCCCC(=O)O[C@@H]1C(=O)C(C)=C2[C@H]1[C@@](C)(OC(C)=O)C[C@H](OC(=O)CCCC(=O)O)[C@@]1(O)[C@H]2OC(=O)[C@@]1(C)O	0.31
CCCCCCCC(=O)O[C@@H]1C(=O)C(C)=C2[C@H]1[C@@](C)(OC(C)=O)C[C@H](OC(=O)CCCCCCCCCCC(=O)O)[C@@]1(O)[C@H]2OC(=O)[C@@]1(C)O	2.08
CCCCCCCC(=O)O[C@@H]1C(=O)C(C)=C2[C@H]1[C@@](C)(OC(C)=O)C[C@H](OC(=O)CCC(=O)Nc1ccc(C)c(N)c1)[C@@]1(O)[C@H]2OC(=O)[C@@]1(C)O	0.0006

target: T1, Sarcoplasmic/endoplasmic reticulum calcium ATPase 1; assay: Inhibitory activity against sarco- endoplasmic reticulum calcium-ATPase
Target sequence in this assay (O14983 whole entry): as the sequence (O14983 whole entry, looked up) above

SMILES	IC50 [nM]
CCCCCCCC(=O)O[C@@H]1C(=O)C(C)=C2[C@H]1[C@@](C)(OC(C)=O)C[C@H](OC(=O)CCCCCCCCCCCNC(=O)CCC(N)C(=O)O)[C@@]1(O)[C@H]2OC(=O)[C@@]1(C)O (stereo not given in full)	1.2
CCCCCCCC(=O)O[C@@H]1C(=O)C(C)=C2[C@H]1[C@@](C)(OC(C)=O)C[C@H](OC(=O)CCCC(=O)O)[C@@]1(O)[C@H]2OC(=O)[C@@]1(C)O	19.8
CCCCCCCC(=O)O[C@@H]1C(=O)C(C)=C2[C@H]1[C@@](C)(OC(C)=O)C[C@H](OC(=O)CCCCCCCCCCC(=O)O)[C@@]1(O)[C@H]2OC(=O)[C@@]1(C)O	2.08
CCCCCCCC(=O)O[C@@H]1C(=O)C(C)=C2[C@H]1[C@@](C)(OC(C)=O)C[C@H](OC(=O)CCC(=O)Nc1ccc(C)c(N)c1)[C@@]1(O)[C@H]2OC(=O)[C@@]1(C)O	9040
